An excerpt weighted towards active compounds, which were near 3.3% of everything screened.
FGF22 binding: FGF22 (human) thermal shift binding | Q9HCT0 | recombinant FGF22 thermal shift, SYPRO orange fluorescence; percent of sucrose octasulfate shift, DMSO zero | activity (Tm shift, normalised), % at 9.99 µM | actives 1.5% (n = 340,000) | AID 651658;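 active means mean Tm shift, scaled 0 neutral to 100 positive control, at about 1.3% or above, every replicate too, limit read from the data; inconclusive means no clear call, values can overlap the other calls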
PglD DTNB: PglD (C. jejuni) enzyme inhibition. purified PglD enzyme, DTNB colorimetric CoA detection. inhibition, % at 12.5 µM. actives 0.098% (n = 360,000). AID 602405; in the data active means inhibition above about 16%, passing the limit was not always enough; inconclusive means no clear call, values can overlap the other calls
E-selectin induc: induces E-selectin expression in human endothelial cells. activation, % at 7.58 µM. AID 686992. P16581. HUVEC E-selectin immunofluorescence imaging; normalized: neutral wells 0, TNF-alpha wells 100. actives 0.37% (n = 260,000);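 active means mean E-selectin-positive cell signal at least 10% of the positive control, reached in at least 60% of replicates, without over 20% cell loss; inconclusive means no rule given, readout overlaps actives, possibly toxicity-flagged; inactive means the rest, including those meeting only one limit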
Target sequence (P16581 whole entry, looked up): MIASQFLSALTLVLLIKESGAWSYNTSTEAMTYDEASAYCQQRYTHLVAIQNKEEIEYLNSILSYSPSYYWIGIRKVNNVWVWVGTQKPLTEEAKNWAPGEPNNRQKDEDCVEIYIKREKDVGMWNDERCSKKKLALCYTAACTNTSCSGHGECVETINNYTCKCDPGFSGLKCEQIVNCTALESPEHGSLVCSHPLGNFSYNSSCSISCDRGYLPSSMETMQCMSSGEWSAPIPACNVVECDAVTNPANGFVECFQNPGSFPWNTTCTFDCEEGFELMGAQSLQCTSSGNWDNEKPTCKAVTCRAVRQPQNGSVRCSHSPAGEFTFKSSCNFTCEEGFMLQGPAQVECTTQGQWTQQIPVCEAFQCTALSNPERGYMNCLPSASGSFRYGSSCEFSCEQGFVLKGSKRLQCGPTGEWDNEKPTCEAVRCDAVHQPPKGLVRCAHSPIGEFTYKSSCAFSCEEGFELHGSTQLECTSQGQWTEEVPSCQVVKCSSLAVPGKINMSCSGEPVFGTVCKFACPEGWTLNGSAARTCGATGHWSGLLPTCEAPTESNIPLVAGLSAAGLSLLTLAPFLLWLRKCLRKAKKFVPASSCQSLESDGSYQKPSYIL
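Test system – human umbilical vein endothelial cells (HUVEC), E-selectin induction · Input – 3,000 HUVEC seeded per well · Buffer or medium – EGM-2, gelatin · Compound dosing – single-point compound dose · Detection – immunofluorescence imaging · Measure – percent E-selectin-positive cells · Controls – TNF-alpha high, DMSO low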
C2C12 statin: protects C2C12 myotubes from simvastatin toxicity | ATP luminescence, 48 h; scaled: DMSO 0, geranylgeraniol control 100 | rescue of ATP level, % at 7.49 µM | actives 0.78% (n = 330,000) | AID 602340;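 active means mean ATP rescue above about 67%, or every replicate alone reaching that limit, limit read from the data, passing the limit was not always enough; inconclusive means no clear call, values can overlap the other calls; inactive means mean under the limit and some replicate under it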;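 further: myotubes were challenged with 10 µM simvastatin during compound exposure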
Xi reactivation: activators of X-chromosome reactivation in mouse fibroblasts | actives 0.055% (n = 360,000) | activation, % at 7.58 µM | AID 743238 | XiGFP mouse fibroblasts, % GFP-positive cells imaging, 3 d; cells co-treated with 5-aza-dC sensitizer; scaled so ellipticine positive control = 100%;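 active means mean normalized replicate activation at least 10% and every replicate at or above 10%; inconclusive means only one of the two criteria met; inactive means mean below 10% and not all replicates reach 10%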;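 further: 0% = median of on-plate neutral control wells and 100% = ellipticine 6 µM median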
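Material: XiGFP fibroblasts, SV40-immortalized. Buffer or medium: DMEM plus 5-aza-dC sensitizer. Compound: single concentration per compound, delivered by pin transfer. Times: 3 days compound exposure. Controls: ellipticine 6 µM.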
DENV2 CPE: protects cells from dengue virus 2 cytopathic effect; DENV2-infected cells, cytopathic effect rescue, plate reader; CPE inhibition, % at 9.99 µM; actives 1.7% (n = 350,000); in the data active means CPE inhibition above about 20%, passing the limit was not always enough; inconclusive means no clear call, values can overlap the other calls; tested in BHK-21 cells;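 further: 0% = median of neutral control wells and 100% = median of positive control wells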
Numbers without * were called inactive; ! = not confirmed by another sample.

Screening C[C@@H]1CN([C@@H](C)CO)C(=O)Cc2cc(NC(=O)Nc3cccc4ccccc34)ccc2O[C@@H]1CN(C)S(=O)(=O)c1ccc(Cl)cc1 returned FGF22 binding 0, PglD DTNB -1, E-selectin induc 0, C2C12 statin 95*, Xi reactivation -1 and DENV2 CPE 8.
Screening O=C(NCC[C@@H]1CC[C@@H](NC(=O)C2CCCCC2)[C@@H](CO)O1)c1cnccn1 returned FGF22 binding 0, PglD DTNB 16, E-selectin induc 0, C2C12 statin -1, Xi reactivation 0 and DENV2 CPE -5.
For CN1CCN(C(=O)C2=C[C@H](c3ccc(C(F)(F)F)cc3)C[C@H](OCc3ccc(CO)cc3)O2)CC1 the results were FGF22 binding 0, PglD DTNB -1, E-selectin induc 0, C2C12 statin 1, Xi reactivation 0 and DENV2 CPE 47*!.
Screening O=C(CCSc1ccccc1)N1CCCC1 returned FGF22 binding 44*, PglD DTNB -2, Xi reactivation 0 and DENV2 CPE 4.
For C[C@H]1CN([C@@H](C)CO)S(=O)(=O)c2ccc(C#CC3CC3)cc2O[C@H]1CN(C)C(=O)c1ccncc1 the results were FGF22 binding 0, PglD DTNB -2, E-selectin induc 0, C2C12 statin 20, Xi reactivation -1 and DENV2 CPE -6.
`CC(Sc1nc2ncc(Cl)cc2[nH]1)C(=O)Nc1ccc(C(N)=O)cc1` (configuration not stated) gave PglD DTNB 1, C2C12 statin 2, Xi reactivation 1 and DENV2 CPE 118*.
`Cc1ccc(NC2CNC(=O)NC2=O)cc1C` (configuration not stated) gave FGF22 binding 1, PglD DTNB -1, E-selectin induc 0, C2C12 statin -1, Xi reactivation 0 and DENV2 CPE 10.
